Results taken from ChEMBL document CHEMBL1649574, “Prevalence and characterization of heterogeneous vancomycin-intermediate Staphylococcus aureus isolates from 14 cities in China” (2009).

Assays:
Type in all cases: functional
Staphylococcus aureus [1] = experiment: Antimicrobial activity against SCCmec type II vancomycin-intermediate Staphylococcus aureus isolate 6zjsau7 by agar dilution method
Method in brief: (§1)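 Agar-dilution MICs were measured on a subset of 200 blood MRSA isolates from China. Agents: oxacillin, rifampin, gentamicin, levofloxacin, erythromycin, vancomycin, teicoplanin, tigecycline, ceftobiprole and linezolid. Phenotype came from the PAP-AUC ratio of each isolate to S. aureus Mu3 (VSSA <0.9; hVISA 0.9 to 1.3; VISA ≥1.3), read on BHI agar with 0 to 8.0 mg/liter vancomycin after 48 h at 35°C.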

Staphylococcus aureus [2] = experiment: Antimicrobial activity against heterogeneous vancomycin-intermediate Staphylococcus aureus assessed as susceptible isolates by agar dilution method
Method in brief: (§2)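 MICs by agar dilution for all 200 MRSA blood isolates (oxacillin, rifampin, gentamicin, levofloxacin, erythromycin, vancomycin, teicoplanin, tigecycline, ceftobiprole, linezolid). Isolates were grouped by PAP-AUC ratio against S. aureus Mu3: below 0.9 VSSA, 0.9 to 1.3 hVISA, 1.3 or more VISA.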

Staphylococcus aureus [3] = experiment: Antimicrobial activity against SCCmec type III vancomycin-intermediate Staphylococcus aureus isolate sh07043 by agar dilution method; method in brief: as §1
Staphylococcus aureus [4] = experiment: Antimicrobial activity against SCCmec type III vancomycin-intermediate Staphylococcus aureus isolate gs07022 by agar dilution method; method in brief: as §1
Staphylococcus aureus [5] = experiment: Antimicrobial activity against heterogeneous vancomycin-susceptible Staphylococcus aureus assessed as intermediate isolates by agar dilution method
Staphylococcus aureus [6] = experiment: Antimicrobial activity against SCCmec type III vancomycin-intermediate Staphylococcus aureus isolate 13b16 by agar dilution method; method in brief: as §1
Staphylococcus aureus [7] = experiment: Antimicrobial activity against SCCmec type III vancomycin-intermediate Staphylococcus aureus isolate b3k2345 by agar dilution method; method in brief: as §1
Staphylococcus aureus [8] = experiment: Antimicrobial activity against SCCmec type IV vancomycin-intermediate Staphylococcus aureus isolate 06b41 by agar dilution method; method in brief: as §1
Staphylococcus aureus [9] = experiment: Antimicrobial activity against vancomycin-susceptible Staphylococcus aureus assessed as growth inhibition at 2 times MIC; set-up: scale not given: the % may be the effect or the level left
Staphylococcus aureus [10] = experiment: Antimicrobial activity against heterogeneous vancomycin-intermediate Staphylococcus aureus assessed as growth inhibition at MIC; set-up: scale not given: the % may be the effect or the level left
Staphylococcus aureus [11] = experiment: Antimicrobial activity against vancomycin-susceptible Staphylococcus aureus assessed as growth inhibition at 0.5 times MIC; set-up: scale not given: the % may be the effect or the level left
Staphylococcus aureus [12] = experiment: Antimicrobial activity against SCCmec type III vancomycin-intermediate Staphylococcus aureus isolate gz06051 by agar dilution method; method in brief: as §1
Staphylococcus aureus [13] = experiment: Antimicrobial activity against SCCmec type II vancomycin-intermediate Staphylococcus aureus isolate 07b63 by agar dilution method; method in brief: as §1
Staphylococcus aureus [14] = experiment: Antimicrobial activity against heterogeneous vancomycin-intermediate Staphylococcus aureus assessed as growth inhibition at 0.5 times MIC; set-up: scale not given: the % may be the effect or the level left
Staphylococcus aureus [15] = experiment: Antimicrobial activity against heterogeneous vancomycin-intermediate Staphylococcus aureus assessed as growth inhibition at 4 times MIC; set-up: scale not given: the % may be the effect or the level left
Staphylococcus aureus [16] = experiment: Antimicrobial activity against SCCmec type III vancomycin-intermediate Staphylococcus aureus isolate b5k3529 by agar dilution method; method in brief: as §1
Staphylococcus aureus [17] = experiment: Antimicrobial activity against heterogeneous vancomycin-intermediate Staphylococcus aureus assessed as growth inhibition at 0.125 times MIC; set-up: scale not given: the % may be the effect or the level left
Staphylococcus aureus [18] = experiment: Antimicrobial activity against vancomycin-susceptible Staphylococcus aureus assessed as growth inhibition at 16 times MIC; set-up: scale not given: the % may be the effect or the level left
Staphylococcus aureus [19] = experiment: Antimicrobial activity against SCCmec type III vancomycin-intermediate Staphylococcus aureus isolate 15b52 by agar dilution method; method in brief: as §1
Staphylococcus aureus [20] = experiment: Antimicrobial activity against heterogeneous vancomycin-susceptible Staphylococcus aureus assessed as susceptible isolates by agar dilution method; method in brief: as §2
Staphylococcus aureus [21] = experiment: Antimicrobial activity against SCCmec type II vancomycin-intermediate Staphylococcus aureus isolate 4sy32 by agar dilution method; method in brief: as §1
Staphylococcus aureus [22] = experiment: Antimicrobial activity against heterogeneous vancomycin-intermediate Staphylococcus aureus by agar dilution method; method in brief: as §1
Staphylococcus aureus [23] = experiment: Antimicrobial activity against SCCmec type III vancomycin-intermediate Staphylococcus aureus isolate 5zjsau3 by agar dilution method; method in brief: as §1
Staphylococcus aureus [24] = experiment: Antimicrobial activity against vancomycin-susceptible Staphylococcus aureus assessed as growth inhibition at MIC; set-up: scale not given: the % may be the effect or the level left
Staphylococcus aureus [25] = experiment: Antimicrobial activity against vancomycin-susceptible Staphylococcus aureus assessed as growth inhibition at 0.25 times MIC; set-up: scale not given: the % may be the effect or the level left
Staphylococcus aureus [26] = experiment: Antimicrobial activity against heterogeneous vancomycin-intermediate Staphylococcus aureus assessed as growth inhibition at 16 times MIC; set-up: scale not given: the % may be the effect or the level left
Staphylococcus aureus [27] = experiment: Antimicrobial activity against SCCmec type III vancomycin-intermediate Staphylococcus aureus isolate b6k1642 by agar dilution method; method in brief: as §1
Staphylococcus aureus [28] = experiment: Antimicrobial activity against SCCmec type III vancomycin-intermediate Staphylococcus aureus isolate b4k6307 by agar dilution method; method in brief: as §1
Staphylococcus aureus [29] = experiment: Antimicrobial activity against SCCmec type II vancomycin-intermediate Staphylococcus aureus isolate sh06024 by agar dilution method; method in brief: as §1
Staphylococcus aureus [30] = experiment: Antimicrobial activity against heterogeneous vancomycin-intermediate Staphylococcus aureus assessed as intermediate isolates by agar dilution method; method in brief: as §2
Staphylococcus aureus [31] = experiment: Antimicrobial activity against SCCmec type III vancomycin-intermediate Staphylococcus aureus isolate 11b091 by agar dilution method; method in brief: as §1
Staphylococcus aureus [32] = experiment: Antimicrobial activity against SCCmec type III vancomycin-intermediate Staphylococcus aureus isolate b5k3578 by agar dilution method; method in brief: as §1
Staphylococcus aureus [33] = experiment: Antimicrobial activity against SCCmec type II vancomycin-intermediate Staphylococcus aureus isolate 4sy39 by agar dilution method; method in brief: as §1
Staphylococcus aureus [34] = experiment: Antimicrobial activity against heterogeneous vancomycin-intermediate Staphylococcus aureus assessed as growth inhibition at 2 times MIC; set-up: scale not given: the % may be the effect or the level left
Staphylococcus aureus [35] = experiment: Antimicrobial activity against SCCmec type III vancomycin-intermediate Staphylococcus aureus isolate b6k7974 by agar dilution method; method in brief: as §1
Staphylococcus aureus [36] = experiment: Antimicrobial activity against heterogeneous vancomycin-intermediate Staphylococcus aureus assessed as growth inhibition at 0.25 times MIC; set-up: scale not given: the % may be the effect or the level left
Staphylococcus aureus [37] = experiment: Antimicrobial activity against SCCmec type III vancomycin-intermediate Staphylococcus aureus isolate xa07029 by agar dilution method; method in brief: as §1
Staphylococcus aureus [38] = experiment: Antimicrobial activity against vancomycin-susceptible Staphylococcus aureus assessed as growth inhibition at 0.125 times MIC; set-up: scale not given: the % may be the effect or the level left
Staphylococcus aureus [39] = experiment: Antimicrobial activity against SCCmec type III vancomycin-intermediate Staphylococcus aureus isolate bd4768 by agar dilution method; method in brief: as §1
Staphylococcus aureus [40] = experiment: Antimicrobial activity against vancomycin-intermediate Staphylococcus aureus by agar dilution method; method in brief: as §1
Staphylococcus aureus [41] = experiment: Antimicrobial activity against SCCmec type III vancomycin-intermediate Staphylococcus aureus isolate gz06040 by agar dilution method; method in brief: as §1
Staphylococcus aureus [42] = experiment: Antimicrobial activity against vancomycin-susceptible Staphylococcus aureus by agar dilution method; method in brief: as §1
Staphylococcus aureus [43] = experiment: Antimicrobial activity against SCCmec type III vancomycin-intermediate Staphylococcus aureus isolate b2k3421 by agar dilution method; method in brief: as §1
Staphylococcus aureus [44] = experiment: Antimicrobial activity against SCCmec type III vancomycin-intermediate Staphylococcus aureus isolate gz07030 by agar dilution method; method in brief: as §1
Staphylococcus aureus [45] = experiment: Antimicrobial activity against SCCmec type III vancomycin-intermediate Staphylococcus aureus isolate b3k5923 by agar dilution method; method in brief: as §1
Staphylococcus aureus [46] = experiment: Antimicrobial activity against SCCmec type III vancomycin-intermediate Staphylococcus aureus isolate zj07028 by agar dilution method; method in brief: as §1
Staphylococcus aureus [47] = experiment: Antimicrobial activity against vancomycin-susceptible Staphylococcus aureus assessed as growth inhibition at 4 times MIC; set-up: scale not given: the % may be the effect or the level left
Staphylococcus aureus [48] = experiment: Antimicrobial activity against SCCmec type II vancomycin-intermediate Staphylococcus aureus isolate b2k4781 by agar dilution method; method in brief: as §1

CN(C)c1cc(NC(=O)CNC(C)(C)C)c(O)c2c1C[C@H]1C[C@H]3[C@H](N(C)C)C(O)=C(C(N)=O)C(=O)[C@@]3(O)C(O)=C1C2=O [TIGECYCLINE]
0.064 µg/mL: MIC (Staphylococcus aureus [7]) | MIC (Staphylococcus aureus [28])
90.2%: Activity (Staphylococcus aureus [25])
100%: Activity (Staphylococcus aureus [2]) | Activity (Staphylococcus aureus [9]) | Activity (Staphylococcus aureus [10]) | Activity (Staphylococcus aureus [11]) | Activity (Staphylococcus aureus [14]) | Activity (Staphylococcus aureus [15]) | Activity (Staphylococcus aureus [18]) | Activity (Staphylococcus aureus [20]) | Activity (Staphylococcus aureus [24]) | Activity (Staphylococcus aureus [26]) | Activity (Staphylococcus aureus [34]) | Activity (Staphylococcus aureus [47])
92.6%: Activity (Staphylococcus aureus [36])
0.5 µg/mL: MIC (Staphylococcus aureus [13]) | MIC (Staphylococcus aureus [46])
0.25 µg/mL: MIC (Staphylococcus aureus [1]) | MIC (Staphylococcus aureus [3]) | MIC (Staphylococcus aureus [4]) | MIC (Staphylococcus aureus [8]) | MIC (Staphylococcus aureus [12]) | MIC (Staphylococcus aureus [19]) | MIC (Staphylococcus aureus [21]) | MIC50 (Staphylococcus aureus [22]) | MIC90 (Staphylococcus aureus [22]) | MIC (Staphylococcus aureus [23]) | MIC (Staphylococcus aureus [27]) | MIC (Staphylococcus aureus [32]) | MIC (Staphylococcus aureus [33]) | MIC (Staphylococcus aureus [35]) | MIC (Staphylococcus aureus [37]) | MIC (Staphylococcus aureus [40]) | MIC90 (Staphylococcus aureus [42])
0%: Activity (Staphylococcus aureus [5]) | Activity (Staphylococcus aureus [30])
54.3%: Activity (Staphylococcus aureus [38])
44.4%: Activity (Staphylococcus aureus [17])
0.125 µg/mL: MIC (Staphylococcus aureus [6]) | MIC (Staphylococcus aureus [16]) | MIC (Staphylococcus aureus [29]) | MIC (Staphylococcus aureus [31]) | MIC (Staphylococcus aureus [39]) | MIC (Staphylococcus aureus [41]) | MIC50 (Staphylococcus aureus [42]) | MIC (Staphylococcus aureus [43]) | MIC (Staphylococcus aureus [44]) | MIC (Staphylococcus aureus [48])
0.032 µg/mL: MIC (Staphylococcus aureus [45])
